Experimental data collected from several papers.
pIC50, pKi: −log10 of the molar value.
Prolyl endopeptidase: Prolyl endopeptidase (Mus musculus, UniProt Q9QUR6)
Oprm1: Mu-type opioid receptor (Oprm1, Rattus norvegicus, UniProt P33535)
ENO1: ENO1 (Candida albicans, UniProt P30575)
Sialidase-3: Sialidase-3 (Homo sapiens, UniProt Q9UQ49)

SMILES	target	assay	conditions	quantity	value
C=CCc1ccc(O)c(-c2cc(CC=C)ccc2O)c1	Prolyl endopeptidase	enzyme activity, inhibitor, fluorescence	–	pIC50	< 4.00
C/C=C1/CN2CC[C@]34C(=C(C(=O)OC)[C@H]1C[C@H]23)Nc1ccc(Br)cc14	Oprm1	ligand displacement, radioligand	cell membranes	pKi	6.18
COc1cc2c(cc1OC)CN(CCc1ccc(NC(=O)c3cccc4c(=O)c5cccc(OC)c5[nH]c34)cc1)CC2	D(4) dopamine receptor (DRD4, Homo sapiens, UniProt P21917)	cell-free assay	–	pKi	< 5.00
COc1c2c(cc3c1-c1c(cc4c(c1OC)OCO4)C[C@H](C)[C@H](C)C3)OCO2	Prolyl endopeptidase	enzyme activity, inhibitor, fluorescence	–	pIC50	< 4.00
O=C1CCCN1CP(=O)(O)O	ENO1	enzyme activity, inhibitor, absorbance	–	pIC50	< 4.30
CCCCNC(=O)N[C@H]1[C@H]([C@H](O)[C@H](O)CO)OC(C(=O)O)=C[C@@H]1O	Sialidase-3	enzyme activity, inhibitor	–	pIC50	< 3.30
O=Nc1c(O)[nH]c(=O)[nH]c1=O	ENO1	enzyme activity, inhibitor, absorbance	–	pIC50	< 4.30
CN1C(=O)CN=C(c2ccccc2F)c2cc([N+](=O)[O-])ccc21	Aldo-keto reductase family 1 member C2 (AKR1C2, Homo sapiens, UniProt P52895)	enzyme activity, inhibitor	–	pIC50	5.80
C/C=C1/CN2CC[C@]34C(=C(C(=O)OC)[C@H]1C[C@H]23)Nc1ccc(I)cc14	Oprm1	ligand displacement, radioligand	cell membranes	pKi	6.41
CC(C)(C)CC(=O)N[C@H]1[C@H]([C@H](O)[C@H](O)CO)OC(C(=O)O)=C[C@@H]1O	Sialidase-3	enzyme activity, inhibitor	–	pIC50	< 3.30
